Results reported in ChEMBL document CHEMBL1122659, “Synthesis of some phosphonates with antiherpetic activity” (1984).
Values after ≈ are worked out from the molar mass of the structure shown. Active and inactive are the calls of the source. The rule behind the calls is not given here.

Legend:
[1] = In vitro ability to inhibit the herpes HSV-2 virus; type: functional, herpes simplex virus; conditions: Oryctolagus cuniculus
Mus musculus [2] = species: Mus musculus; test: Average survival rate of mice infected intravaginally with herpes simplex virus type 2 at daily dosage of 10%(treatment initiated 4-h postinfection and continued for 7 days); type: functional
In short: (§1)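 Mice infected intravaginally with HSV-2. Test agent suspended in gum tragacanth and applied intravaginally. Survival recorded.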

Mus musculus [3] = species: Mus musculus; test: Average survival rate of mice infected intravaginally with herpes simplex virus type 2 at daily dosage of 5%(treatment initiated 4-h postinfection and continued for 7 days); type: functional; in short: as §1
Mus musculus [4] = species: Mus musculus; test: Percent survival rate of mice infected intravaginally with herpes simplex virus type 2 at daily dosage of 10%(treatment initiated 4-h postinfection and continued for 7 days); type: functional; in short: as §1
Mus musculus [5] = species: Mus musculus; test: Average survival rate of mice infected intravaginally with herpes simplex virus type 2 with placebo (treatment initiated 4-h postinfection and continued for 7 days)
Mus musculus [6] = species: Mus musculus; test: Percent survival rate of mice infected intravaginally with herpes simplex virus type 2 at daily dosage of 5%(treatment initiated 4-h postinfection and continued for 7 days); type: functional; in short: as §1
Mus musculus [7] = species: Mus musculus; test: Percent survival rate of mice infected intravaginally with herpes simplex virus type 2 at daily dosage of 2.5%(treatment initiated 4-h postinfection and continued for 7 days); type: functional; in short: as §1
Oryctolagus cuniculus = species: Oryctolagus cuniculus; test: In vitro ability to inhibit the herpes HSV-2 virus; Inactive; type: functional, organism-based; conditions: herpes simplex virus

Compound	MIC [1] [µg/mL]	also measured
CCOC(=O)c1ccc(OCCCCCCP(=O)(OCC)OCC)cc1	6 (≈ 15.5 µM)	–
CCOP(=O)(CCCCCCOc1c(Cl)cccc1Cl)OCC	12 (≈ 31.3 µM)	–
CCCOP(=O)(CCCCCCOc1ccc(OC)cc1Cl)OCCC	6 (≈ 14.7 µM)	–
CCOP(=O)(OCC)C(CCCCOc1ccc(OC)cc1Cl)C(C)=O (stereo not drawn)	12 (≈ 29.5 µM)	–
CCOP(=O)(OCC)C(CCCCCOc1ccc(OC)cc1Cl)C(C)=O (stereo not drawn)	6 (≈ 14.3 µM)	–
CCOP(=O)(OCC)C(CCCCCCOc1ccc(OC)cc1Cl)C(C)=O (stereo not drawn)	6 (≈ 13.8 µM)	–
CCOP(=O)(OCC)C(CCCCCCCCOc1ccc(OC)cc1Cl)C(C)=O (stereo not drawn)	6 (≈ 13 µM)	–
CCOC(=O)C(CCCCCCOc1ccc(OC)cc1Cl)P(=O)(OCC)OCC (stereo not drawn)	3 (≈ 6.45 µM)	Average survival (Mus musculus [2]): >8.7 days; Average survival (Mus musculus [3]): >7.3 days; Survival (Mus musculus [4]): 20%; Average survival (Mus musculus [5]): >8.1 days; Survival (Mus musculus [6]): 10%; Survival (Mus musculus [7]): 10%
CCOP(=O)(OCC)C(CCCCc1ccc(OC)cc1)C(C)=O (stereo not drawn)	25 (≈ 70.1 µM)	–
CCOP(=O)(OCC)C(CCCCCCCOc1ccc(OC)cc1Cl)C(C)=O (stereo not drawn)	6 (≈ 13.4 µM)	–
CCOP(=O)(CCCCCCCCOc1ccc(OC)cc1Cl)OCC	–	MIC (Oryctolagus cuniculus): inactive
CCOP(=O)(CCCCCCCOc1ccc(OC)cc1Cl)OCC	–	MIC (Oryctolagus cuniculus): inactive
